In brackets after ≈: the same amount, converted by molar mass. Several values for one entry are separate records, joined by “and”; a condition that tells them apart may be missing. Equal entries are not always repeated.
How the values were obtained:
YAP [1] = test: RT-PCR mRNA expression of YAP in HuCCT-1; format: cell-based, human; conditions: HuCCT-1, 72 hours
[2] = test system: OUMS-36T-1 (normal human cell line); test: Antiproliferative MTT assay, OUMS-36T-1; format: cell-based; conditions: OUMS-36T-1, MTT, 72 hours, mean±SD
How it was run: (§1)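 Cells (8,000/well; HuCCT-1 in RPMI-1640, OUMS-36T-1 in DMEM, both with 10% FBS) were preincubated 24 h at 37°C, 5% CO2, then exposed to test compound for 72 h. Natural product range was 1.95–250 µg/ml. MTT (5 mg/ml stock) was added for 3.5 h, formazan dissolved in DMSO, and A590 read. IC25/IC50 came from dose-response analysis. SI = HuCCT-1 vs OUMS-36T-1 IC50 ratio. Three experiments, triplicate.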

HuCCT-1 (CCA cell line) = test: Antiproliferative MTT assay, HuCCT-1; format: cell-based, human; conditions: for IC25 (concentration that inhibits cell growth by 25%) / IC50 (concentration that inhibits cell growth by 50%): HuCCT-1, MTT, 72 hours, mean±SD; for Selectivity index (SI): ratio of the IC50 in HuCCT-1 and OUMS-36T-1 cells
How it was run: as §1

JAG1 ligand [3] = test: RT-PCR mRNA expression of JAG1 ligand in HuCCT-1; format: cell-based, human; conditions: HuCCT-1, 72 hours, at IC25
PI3K [4] = test: RT-PCR mRNA expression of PI3K in HuCCT-1; format: cell-based, human; conditions: HuCCT-1, 72 hours
Notch1 receptor = test: RT-PCR mRNA expression of Notch1 receptor in HuCCT-1; format: cell-based, human; conditions: HuCCT-1, 72 hours
JAG1 ligand [5] = test: Western blot protein expression of JAG1 ligand in HuCCT-1; format: cell-based, human; conditions: HuCCT-1, 72 hours, at IC25
How it was run: (§2)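 After 72 h exposure to test compound, HuCCT-1 cells were lysed in RIPA buffer with protease inhibitor, and protein was quantified by BCA. Lysates were resolved by SDS-PAGE and transferred to nitrocellulose. Membranes were probed overnight with primary antibodies (target and β-actin), then an AP-conjugated anti-rabbit secondary. Bands were quantified by densitometry. Three experiments, each in triplicate.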

PI3K [6] = test: Western blot protein expression of PI3K in HuCCT-1; format: cell-based, human; conditions: HuCCT-1, 72 hours, at IC50
How it was run: as §2

YAP [7] = test: Western blot protein expression of YAP in HuCCT-1; format: cell-based, human; conditions: HuCCT-1, 72 hours, at IC25
How it was run: as §2

mTOR = test: Western blot protein expression of mTOR in HuCCT-1; format: cell-based, human; conditions: HuCCT-1, 72 hours, at IC25
How it was run: as §2

**Q.** Which “YAP gene expression, fold-change” value (YAP [1]; at high concentration (IC50)) does the source give for `C=C1CCC[C@]2(C)CC[C@@H](C(C)(C)O)C[C@@H]12` [β-eudesmol] here?
**A.** The value was 1.978 fold.

**Q.** And the “YAP gene expression, fold-change” value (YAP [1]; at low concentration (IC25))?
**A.** The value was 0.280 fold.

**Q.** And the “IC25 (concentration that inhibits cell growth by 25%)” value [2]?
**A.** Its value is 18.12 ± 7.43 µg/mL (≈ 81.5 µM).

**Q.** What about the “IC25 (concentration that inhibits cell growth by 25%)” value (HuCCT-1 (CCA cell line)) of the same compound?
**A.** Its value is 6.37 ± 2.53 µg/mL (≈ 28.6 µM).

**Q.** And the “Selectivity index (SI)” value (HuCCT-1 (CCA cell line))?
**A.** The value was 1.68.

**Q.** For `O=c1ncccn1[C@@H]1O[C@H](CO)[C@@H](O)[C@H]1O` [Zebularine], which “YAP gene expression, fold-change” value (YAP [1]; concentration not given) is on record?
**A.** Its value is 0.647 fold.

**Q.** What about the “Selectivity index (SI)” value (HuCCT-1 (CCA cell line)) of the same compound?
**A.** Its value is 4.41.

**Q.** With `Nc1ccn([C@@H]2O[C@H](CO)[C@@H](O)C2(F)F)c(=O)n1` [Gemcitabine] as the compound, how does the “JAG1 ligand gene expression, fold” value (JAG1 ligand [3]) read?
**A.** The value was 1.344 fold.

**Q.** And the “PI3K gene expression, fold” value (PI3K [4]; at IC25)?
**A.** The value was 1.4 fold.

**Q.** What about the “PI3K gene expression, fold” value (PI3K [4]; at IC50) of the same compound?
**A.** The value was 2.25 fold.

**Q.** And the “Notch1 receptor gene expression, fold of control” value (Notch1 receptor; at IC50)?
**A.** The value was 0.318 fold.

**Q.** What about the “JAG1 ligand protein expression, fold” value (JAG1 ligand [5]) of the same compound?
**A.** The value was 0.610 fold.

**Q.** What about the “PI3K protein expression, fold” value (PI3K [6]) of the same compound?
**A.** Its value is 0.677 fold.

**Q.** And the “IC25 (concentration that inhibits cell growth by 25%)” value [2]?
**A.** The value was 3.40 ± 5.78 µg/mL (≈ 12.9 µM).

**Q.** What about the “IC25 (concentration that inhibits cell growth by 25%)” value (HuCCT-1 (CCA cell line)) of the same compound?
**A.** Its value is 0.22 ± 0.35 µg/mL (≈ 0.836 µM).

**Q.** What about the “IC50 (concentration that inhibits cell growth by 50%)” value (HuCCT-1 (CCA cell line)) of the same compound?
**A.** Its value is 4.97 ± 5.09 µg/mL (≈ 18.9 µM).

**Q.** What about the “Selectivity index (SI)” value (HuCCT-1 (CCA cell line)) of the same compound?
**A.** The value was 14.05.

**Q.** For `C/C=C/C#CC#C/C=C/c1ccco1` [Atractylodin], which “YAP protein expression, fold” value (YAP [7]) is on record?
**A.** The value was 0.819 fold.

**Q.** And the “Notch1 receptor gene expression, fold of control” value (Notch1 receptor; at IC25 and IC50 concentrations (low and high))?
**A.** The value was 0.042 fold.

**Q.** What about the “mTOR protein expression, fold” value (mTOR) of the same compound?
**A.** Its value is 1.67 fold.

**Q.** What about the “YAP gene expression, fold-change” value (YAP [1]; at high concentration (IC50)) of the same compound?
**A.** Its value is 2.219 fold.

**Q.** What about the “YAP gene expression, fold-change” value (YAP [1]; at low concentration (IC25)) of the same compound?
**A.** Its value is 0.086 fold.

**Q.** What about the “IC25 (concentration that inhibits cell growth by 25%)” value [2] of the same compound?
**A.** Its value is 10.08 ± 4.27 µg/mL (≈ 55.3 µM).

**Q.** And the “IC50 (concentration that inhibits cell growth by 50%)” value [2]?
**A.** The value was 24.47 ± 8.46 µg/mL (≈ 134 µM).

**Q.** What about the “IC25 (concentration that inhibits cell growth by 25%)” value (HuCCT-1 (CCA cell line)) of the same compound?
**A.** Its value is 13.44 ± 6.28 µg/mL (≈ 73.8 µM).

**Q.** Which results are given for `C[C@H](NC(=O)Cc1cc(F)cc(F)c1)C(=O)N[C@H](C(=O)OC(C)(C)C)c1ccccc1` [DAPT]?
**A.** IC50 (concentration that inhibits cell growth by 50%) [2]: 150.29 ± 23.79 µg/mL (≈ 348 µM); IC50 (concentration that inhibits cell growth by 50%) (HuCCT-1 (CCA cell line)): 88.98 µg/mL and 89.88 ± 36.11 µg/mL

Source: PMC10162598 (Asian Pacific Journal of Cancer Prevention : APJCP, 2023)
